# Reference: ChEMBL document CHEMBL1157732, “Piperazinyl pyrimidine derivatives as potent gamma-secretase modulators” (Bioorg Med Chem Lett, 2010)
# Target: Gamma-secretase
# Test: Inhibition of gamma-secretase-mediated NotchdeltaE cleavage in human HeLa cells by luciferase assay
# Assay type: cell-based
row,Compound,IC50 [nM]
1,COc1ccc(N2CCN(c3nc(Nc4cc(C(C)(C)C)ccc4C)cc(OCCC(C)(C)O)n3)CC2(C)C)cc1,> 50000
2,COc1ccc(N2CCN(c3nc(N)cc(Nc4cc(C(C)(C)C)ccc4C)n3)CC2(C)C)cc1,34400
3,COc1ccc(N2CCN(c3nc(Nc4cc(C(C)(C)C)ccc4C)cc(OCCN4CCOCC4)n3)CC2(C)C)cc1,> 50000
4,COc1ccc(N2CCN(c3nc(Nc4cc(C(C)(C)C)ccc4C)cc(C(=O)NCC4CCCO4)n3)CC2(C)C)cc1 (stereo not given),> 50000
5,COc1ccc(N2CCN(c3nc(Nc4cc(C(C)(C)C)ccc4C)cc(OCCC4CCCN4C)n3)CC2(C)C)cc1 (stereo not given),> 50000
6,COc1ccc(N2CCN(c3nc(Nc4cc(C(C)(C)C)ccc4C)cc(OC)n3)CC2(C)C)cc1,> 50000
7,COc1ccc(N2CCN(c3nc(Nc4cc(C(C)(C)C)ccc4C)cc(OCCN(C)C)n3)CC2(C)C)cc1,28800
8,COc1ccc(N2CCN(c3nc(CO)cc(Nc4cc(C(C)(C)C)ccc4C)n3)CC2(C)C)cc1,6140

# Tested on: not listed separately
# Test: Activity at gamma-secretase expressed in human SH-SY5Y cells assessed as inhibition of amyloid beta 42 production by electrochemiluminescence assay
# Assay type: cell-based
# Method in brief: (§1)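 SH-SY5Y cells stably overexpressing the β-APP C-terminal fragment SPA4CT; Aβ40 and Aβ42 peptides secreted into the medium quantified by electrochemiluminescent detection; IC50 values derived from these measurements.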
row,Compound,IC50 [nM]
1,COc1ccc(N2CCN(c3nc(CS(C)(=O)=O)cc(Nc4cc(C(C)(C)C)ccc4C)n3)CC2(C)C)cc1,348
2,CCN(CC)c1cc(C)c(Nc2ccnc(N3CCN(c4ccc(OC)cc4)CC3)n2)cc1C,1910
3,COc1ccc(N2CCN(c3nccc(Nc4cc(C(C)(C)C)ccc4Cl)n3)CC2(C)C)cc1,695
4,CCOc1cc(C)c(Nc2ccnc(N3CCN(c4ccc(OC)cc4)C(C)(C)C3)n2)cc1C,534
5,CCOc1cc(C)c(Nc2ccnc(N3CCN(c4ccc(OC)cc4)C(C)(C)C3)n2)cc1C(C)C,35.6
6,COc1ccc(N2CCN(c3nccc(Nc4cc(C(C)(C)C)nn4CC(F)(F)F)n3)CC2(C)C)cc1,272
7,COc1ccc(N2CCN(c3nc(CC(=O)O)cc(Nc4cc(C(C)(C)C)ccc4C)n3)CC2(C)C)cc1,572
8,COc1ccc(N2CCN(c3nc(Nc4cc(C(C)(C)C)ccc4C)cc(OCCC(C)(C)O)n3)CC2(C)C)cc1,216
9,COc1ccc(N2CCN(c3nc(N)cc(Nc4cc(C(C)(C)C)ccc4C)n3)CC2(C)C)cc1,88
10,CCN(CC)c1cc(C)c(Nc2ccnc(N3CCN(c4ccc(OC)cc4)C(C)(C)C3)n2)cc1C,169
11,COc1ccc(N2CCN(c3nc(Nc4cc(C(C)(C)C)ccc4C)cc(OCCN4CCOCC4)n3)CC2(C)C)cc1,263
12,COc1ccc(N2CCN(c3nc(Nc4cc(C(C)(C)C)ccc4C)cc(S(C)(=O)=O)n3)CC2(C)C)cc1,400
13,COc1ccc(N2CCN(c3nccc(Nc4cc(C)ccc4C)n3)CC2(C)C)cc1,1000
14,CNC(=O)c1cc(Nc2cc(C(C)(C)C)ccc2C)nc(N2CCN(c3ccc(OC)cc3)C(C)(C)C2)n1,307
15,COc1ccc(N2CCN(c3nccc(Nc4cc(C(C)(C)C)ccc4C)n3)CC2(C)C)cc1,255
16,COc1ccc(N2CCN(c3nccc(Nc4cc(C(C)(C)C)nn4C)n3)CC2(C)C)cc1,150
17,COc1ccc(N2CCN(c3nc(Nc4cc(C(C)(C)C)ccc4C)cc(C(=O)NCC4CCCO4)n3)CC2(C)C)cc1 (stereo not given),194
18,COc1ccc(N2CCN(c3nc(Nc4cc(C(C)(C)C)ccc4C)cc(C(=O)O)n3)CC2(C)C)cc1,234
19,COC(=O)c1cc(Nc2cc(C(C)(C)C)ccc2C)nc(N2CCN(c3ccc(OC)cc3)C(C)(C)C2)n1,85
20,COc1ccc(N2CCN(c3nc(Nc4cc(C(C)(C)C)ccc4C)cc(OCCC4CCCN4C)n3)CC2(C)C)cc1 (stereo not given),235
21,COc1ccc(N2CCN(c3nc(Nc4cc(C(C)(C)C)ccc4C)cc(OC)n3)CC2(C)C)cc1,262
22,COc1ccc(N2CCN(c3nc(Nc4cc(C(C)(C)C)ccc4C)cc(OCCN(C)C)n3)CC2(C)C)cc1,108
23,COc1ccc(N2CCN(c3nccc(Nc4cc(-c5ccccc5)ccc4C)n3)CC2(C)C)cc1,410
24,CCOc1ccc(Nc2ccnc(N3CCN(c4ccc(OC)cc4)C(C)(C)C3)n2)c(C)c1,3440
25,COc1ccc(N2CCN(c3nc(Nc4cc(C(C)(C)C)ccc4C)cc(C(=O)NCCN(C)C)n3)CC2(C)C)cc1,112
26,COc1ccc(N2CCN(c3nc(CO)cc(Nc4cc(C(C)(C)C)ccc4C)n3)CC2(C)C)cc1,34
27,COc1ccc(N2CCN(c3nc(Nc4cc(C(C)(C)C)ccc4C)cc(N(C)CCN(C)C)n3)CC2(C)C)cc1,213

# Tested on: not listed separately
# Test: Activity at gamma-secretase expressed in human SH-SY5Y cells assessed as inhibition of amyloid beta 40 production by electrochemiluminescence assay
# Assay type: cell-based
# Method in brief: as §1
row,Compound,IC50 [nM]
1,COc1ccc(N2CCN(c3nc(CS(C)(=O)=O)cc(Nc4cc(C(C)(C)C)ccc4C)n3)CC2(C)C)cc1,6460
2,CCN(CC)c1cc(C)c(Nc2ccnc(N3CCN(c4ccc(OC)cc4)CC3)n2)cc1C,3740
3,COc1ccc(N2CCN(c3nccc(Nc4cc(C(C)(C)C)ccc4Cl)n3)CC2(C)C)cc1,1000
4,CCOc1cc(C)c(Nc2ccnc(N3CCN(c4ccc(OC)cc4)C(C)(C)C3)n2)cc1C,6300
5,CCOc1cc(C)c(Nc2ccnc(N3CCN(c4ccc(OC)cc4)C(C)(C)C3)n2)cc1C(C)C,737
6,COc1ccc(N2CCN(c3nccc(Nc4cc(C(C)(C)C)nn4CC(F)(F)F)n3)CC2(C)C)cc1,5090
7,COc1ccc(N2CCN(c3nc(CC(=O)O)cc(Nc4cc(C(C)(C)C)ccc4C)n3)CC2(C)C)cc1,6410
8,COc1ccc(N2CCN(c3nc(Nc4cc(C(C)(C)C)ccc4C)cc(OCCC(C)(C)O)n3)CC2(C)C)cc1,5450
9,COc1ccc(N2CCN(c3nc(N)cc(Nc4cc(C(C)(C)C)ccc4C)n3)CC2(C)C)cc1,830
10,CCN(CC)c1cc(C)c(Nc2ccnc(N3CCN(c4ccc(OC)cc4)C(C)(C)C3)n2)cc1C,2950
11,COc1ccc(N2CCN(c3nc(Nc4cc(C(C)(C)C)ccc4C)cc(OCCN4CCOCC4)n3)CC2(C)C)cc1,6150
12,COc1ccc(N2CCN(c3nc(Nc4cc(C(C)(C)C)ccc4C)cc(S(C)(=O)=O)n3)CC2(C)C)cc1,5780
13,COc1ccc(N2CCN(c3nccc(Nc4cc(C)ccc4C)n3)CC2(C)C)cc1,4580
14,CNC(=O)c1cc(Nc2cc(C(C)(C)C)ccc2C)nc(N2CCN(c3ccc(OC)cc3)C(C)(C)C2)n1,2980
15,COc1ccc(N2CCN(c3nccc(Nc4cc(C(C)(C)C)ccc4C)n3)CC2(C)C)cc1,5560
16,COc1ccc(N2CCN(c3nccc(Nc4cc(C(C)(C)C)nn4C)n3)CC2(C)C)cc1,1940
17,COc1ccc(N2CCN(c3nc(Nc4cc(C(C)(C)C)ccc4C)cc(C(=O)NCC4CCCO4)n3)CC2(C)C)cc1 (stereo not given),8120
18,COc1ccc(N2CCN(c3nc(Nc4cc(C(C)(C)C)ccc4C)cc(C(=O)O)n3)CC2(C)C)cc1,1930
19,COC(=O)c1cc(Nc2cc(C(C)(C)C)ccc2C)nc(N2CCN(c3ccc(OC)cc3)C(C)(C)C2)n1,2290
20,COc1ccc(N2CCN(c3nc(Nc4cc(C(C)(C)C)ccc4C)cc(OCCC4CCCN4C)n3)CC2(C)C)cc1 (stereo not given),5600
21,COc1ccc(N2CCN(c3nc(Nc4cc(C(C)(C)C)ccc4C)cc(OC)n3)CC2(C)C)cc1,5680
22,COc1ccc(N2CCN(c3nc(Nc4cc(C(C)(C)C)ccc4C)cc(OCCN(C)C)n3)CC2(C)C)cc1,1590
23,COc1ccc(N2CCN(c3nccc(Nc4cc(-c5ccccc5)ccc4C)n3)CC2(C)C)cc1,2280
24,CCOc1ccc(Nc2ccnc(N3CCN(c4ccc(OC)cc4)C(C)(C)C3)n2)c(C)c1,10000
25,COc1ccc(N2CCN(c3nc(Nc4cc(C(C)(C)C)ccc4C)cc(C(=O)NCCN(C)C)n3)CC2(C)C)cc1,1710
26,COc1ccc(N2CCN(c3nc(CO)cc(Nc4cc(C(C)(C)C)ccc4C)n3)CC2(C)C)cc1,823
27,COc1ccc(N2CCN(c3nc(Nc4cc(C(C)(C)C)ccc4C)cc(N(C)CCN(C)C)n3)CC2(C)C)cc1,1970

# Target: Gamma-secretase (Homo sapiens) (UniProt Q96BI3+Q9NZ42+Q8WW43+P49768+Q92542+P49810)
# Test: Selectivity ratio, IC50 for human gamma-secretase-mediated NotchdeltaE cleavage to IC50 for gamma-secretase-mediated amyloid beta 42 production
# Assay type: protein-complex assay
row,Compound,Ratio IC50
1,COc1ccc(N2CCN(c3nc(Nc4cc(C(C)(C)C)ccc4C)cc(OCCC(C)(C)O)n3)CC2(C)C)cc1,> 230
2,COc1ccc(N2CCN(c3nc(N)cc(Nc4cc(C(C)(C)C)ccc4C)n3)CC2(C)C)cc1,390
3,COc1ccc(N2CCN(c3nc(Nc4cc(C(C)(C)C)ccc4C)cc(OCCN4CCOCC4)n3)CC2(C)C)cc1,> 190
4,COc1ccc(N2CCN(c3nc(Nc4cc(C(C)(C)C)ccc4C)cc(C(=O)NCC4CCCO4)n3)CC2(C)C)cc1 (stereo not given),> 250
5,COc1ccc(N2CCN(c3nc(Nc4cc(C(C)(C)C)ccc4C)cc(OCCC4CCCN4C)n3)CC2(C)C)cc1 (stereo not given),> 210
6,COc1ccc(N2CCN(c3nc(Nc4cc(C(C)(C)C)ccc4C)cc(OC)n3)CC2(C)C)cc1,> 190
7,COc1ccc(N2CCN(c3nc(Nc4cc(C(C)(C)C)ccc4C)cc(OCCN(C)C)n3)CC2(C)C)cc1,270
8,COc1ccc(N2CCN(c3nc(CO)cc(Nc4cc(C(C)(C)C)ccc4C)n3)CC2(C)C)cc1,180
